According to ChEMBL document CHEMBL4257576, “4-Iminooxazolidin-2-one as a Bioisostere of the Cyanohydrin Moiety: Inhibitors of Enterovirus 71 3C Protease” (J Med Chem, 2018):
Activity calls are given as the source filed them. No cut-off for these calls is given here.

Test system: not listed separately
Assay: Half life in human plasma by HPLC analysis
Assay type: ADME, cell-free
Details: not given
Summary of the method: (§1)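 Compound was incubated in human or mouse plasma and its remaining level followed over time to obtain t1/2. Each point is n = 3 with standard deviation bars.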
With `CCCN1C(=N)[C@@H]([C@H](C[C@@H]2CCCNC2=O)NC(=O)[C@H](Cc2ccc(F)cc2)NC(=O)c2cc(C)on2)OC1=O` the half-life was over 120 min. `CC(=O)O[C@@H](C#N)[C@H](C[C@@H]1CCCNC1=O)NC(=O)[C@H](Cc1ccc(F)cc1)NC(=O)c1cc(C)on1` gave a half-life of 50 min. With `Cc1cc(C(=O)N[C@@H](Cc2ccc(F)cc2)C(=O)N[C@@H](C[C@@H]2CCCNC2=O)[C@@H](O)C#N)no1` the half-life was 11 min.

Test system: not listed separately
Assay: Half life in ICR (CD-1) mouse plasma by HPLC analysis
Assay type: ADME, cell-free
Details: not given
Summary of the method: as §1
Work on `CCCN1C(=N)[C@@H]([C@H](C[C@@H]2CCCNC2=O)NC(=O)[C@H](Cc2ccc(F)cc2)NC(=O)c2cc(C)on2)OC1=O` yielded a half-life of over 120 min. Compound `CC(=O)O[C@@H](C#N)[C@H](C[C@@H]1CCCNC1=O)NC(=O)[C@H](Cc1ccc(F)cc1)NC(=O)c1cc(C)on1` has a half-life of 42 min. In the case of `Cc1cc(C(=O)N[C@@H](Cc2ccc(F)cc2)C(=O)N[C@@H](C[C@@H]2CCCNC2=O)[C@@H](O)C#N)no1`, the half-life is reported as 7 min.

Test system: not listed separately
Assay: Half life in human liver microsomes at 1 mg/ml in presence of NADPH regenerating system by HPLC analysis
Assay type: ADME, microsome
Details: not given
Summary of the method: (§2)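 Human and mouse liver microsomes at 1.0 mg/mL. Compound disappearance was tracked over time to give half-life and intrinsic clearance (Clint, µL/min/mg). Data are the mean of triplicates with SD (n = 3).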
`CCCN1C(=N)[C@@H]([C@H](C[C@@H]2CCCNC2=O)NC(=O)[C@H](Cc2ccc(F)cc2)NC(=O)c2cc(C)on2)OC1=O` showed a half-life of 40 min. Work on `CC(=O)O[C@@H](C#N)[C@H](C[C@@H]1CCCNC1=O)NC(=O)[C@H](Cc1ccc(F)cc1)NC(=O)c1cc(C)on1` yielded a half-life of 64 min. With `Cc1cc(C(=O)N[C@@H](Cc2ccc(F)cc2)C(=O)N[C@@H](C[C@@H]2CCCNC2=O)[C@@H](O)C#N)no1` the half-life was 8 min.

Test system: not listed separately
Assay: Half life in mouse liver microsomes at 1 mg/ml in presence of NADPH regenerating system by HPLC analysis
Assay type: ADME, microsome
Details: not given
Summary of the method: as §2
`CCCN1C(=N)[C@@H]([C@H](C[C@@H]2CCCNC2=O)NC(=O)[C@H](Cc2ccc(F)cc2)NC(=O)c2cc(C)on2)OC1=O` showed a half-life of 35 min. Work on `Cc1cc(C(=O)N[C@@H](Cc2ccc(F)cc2)C(=O)N[C@@H](C[C@@H]2CCCNC2=O)[C@@H](O)C#N)no1` yielded a half-life of 6 min.

Test system: not listed separately
Assay: Intrinsic clearance in human liver microsomes at 1 mg/ml in presence of NADPH regenerating system by HPLC analysis
Assay type: ADME, microsome
Details: read-out: CLH
Summary of the method: as §2
Work on `CCCN1C(=N)[C@@H]([C@H](C[C@@H]2CCCNC2=O)NC(=O)[C@H](Cc2ccc(F)cc2)NC(=O)c2cc(C)on2)OC1=O` yielded a microsomal CLint of 17 µL/min/mg. `Cc1cc(C(=O)N[C@@H](Cc2ccc(F)cc2)C(=O)N[C@@H](C[C@@H]2CCCNC2=O)[C@@H](O)C#N)no1` showed a microsomal CLint of 87 µL/min/mg.

Test system: not listed separately
Assay: Intrinsic clearance in mouse liver microsomes at 1 mg/ml in presence of NADPH regenerating system by HPLC analysis
Assay type: ADME, microsome
Details: read-out: CLH
Summary of the method: as §2
Compound `CCCN1C(=N)[C@@H]([C@H](C[C@@H]2CCCNC2=O)NC(=O)[C@H](Cc2ccc(F)cc2)NC(=O)c2cc(C)on2)OC1=O` has a microsomal CLint of 20 µL/min/mg. `Cc1cc(C(=O)N[C@@H](Cc2ccc(F)cc2)C(=O)N[C@@H](C[C@@H]2CCCNC2=O)[C@@H](O)C#N)no1` gave a microsomal CLint of 116 µL/min/mg.

Target: Genome polyprotein (Enterovirus A71, UniProt A0A1D8D5K2)
Sequence (A0A1D8D5K2 whole entry): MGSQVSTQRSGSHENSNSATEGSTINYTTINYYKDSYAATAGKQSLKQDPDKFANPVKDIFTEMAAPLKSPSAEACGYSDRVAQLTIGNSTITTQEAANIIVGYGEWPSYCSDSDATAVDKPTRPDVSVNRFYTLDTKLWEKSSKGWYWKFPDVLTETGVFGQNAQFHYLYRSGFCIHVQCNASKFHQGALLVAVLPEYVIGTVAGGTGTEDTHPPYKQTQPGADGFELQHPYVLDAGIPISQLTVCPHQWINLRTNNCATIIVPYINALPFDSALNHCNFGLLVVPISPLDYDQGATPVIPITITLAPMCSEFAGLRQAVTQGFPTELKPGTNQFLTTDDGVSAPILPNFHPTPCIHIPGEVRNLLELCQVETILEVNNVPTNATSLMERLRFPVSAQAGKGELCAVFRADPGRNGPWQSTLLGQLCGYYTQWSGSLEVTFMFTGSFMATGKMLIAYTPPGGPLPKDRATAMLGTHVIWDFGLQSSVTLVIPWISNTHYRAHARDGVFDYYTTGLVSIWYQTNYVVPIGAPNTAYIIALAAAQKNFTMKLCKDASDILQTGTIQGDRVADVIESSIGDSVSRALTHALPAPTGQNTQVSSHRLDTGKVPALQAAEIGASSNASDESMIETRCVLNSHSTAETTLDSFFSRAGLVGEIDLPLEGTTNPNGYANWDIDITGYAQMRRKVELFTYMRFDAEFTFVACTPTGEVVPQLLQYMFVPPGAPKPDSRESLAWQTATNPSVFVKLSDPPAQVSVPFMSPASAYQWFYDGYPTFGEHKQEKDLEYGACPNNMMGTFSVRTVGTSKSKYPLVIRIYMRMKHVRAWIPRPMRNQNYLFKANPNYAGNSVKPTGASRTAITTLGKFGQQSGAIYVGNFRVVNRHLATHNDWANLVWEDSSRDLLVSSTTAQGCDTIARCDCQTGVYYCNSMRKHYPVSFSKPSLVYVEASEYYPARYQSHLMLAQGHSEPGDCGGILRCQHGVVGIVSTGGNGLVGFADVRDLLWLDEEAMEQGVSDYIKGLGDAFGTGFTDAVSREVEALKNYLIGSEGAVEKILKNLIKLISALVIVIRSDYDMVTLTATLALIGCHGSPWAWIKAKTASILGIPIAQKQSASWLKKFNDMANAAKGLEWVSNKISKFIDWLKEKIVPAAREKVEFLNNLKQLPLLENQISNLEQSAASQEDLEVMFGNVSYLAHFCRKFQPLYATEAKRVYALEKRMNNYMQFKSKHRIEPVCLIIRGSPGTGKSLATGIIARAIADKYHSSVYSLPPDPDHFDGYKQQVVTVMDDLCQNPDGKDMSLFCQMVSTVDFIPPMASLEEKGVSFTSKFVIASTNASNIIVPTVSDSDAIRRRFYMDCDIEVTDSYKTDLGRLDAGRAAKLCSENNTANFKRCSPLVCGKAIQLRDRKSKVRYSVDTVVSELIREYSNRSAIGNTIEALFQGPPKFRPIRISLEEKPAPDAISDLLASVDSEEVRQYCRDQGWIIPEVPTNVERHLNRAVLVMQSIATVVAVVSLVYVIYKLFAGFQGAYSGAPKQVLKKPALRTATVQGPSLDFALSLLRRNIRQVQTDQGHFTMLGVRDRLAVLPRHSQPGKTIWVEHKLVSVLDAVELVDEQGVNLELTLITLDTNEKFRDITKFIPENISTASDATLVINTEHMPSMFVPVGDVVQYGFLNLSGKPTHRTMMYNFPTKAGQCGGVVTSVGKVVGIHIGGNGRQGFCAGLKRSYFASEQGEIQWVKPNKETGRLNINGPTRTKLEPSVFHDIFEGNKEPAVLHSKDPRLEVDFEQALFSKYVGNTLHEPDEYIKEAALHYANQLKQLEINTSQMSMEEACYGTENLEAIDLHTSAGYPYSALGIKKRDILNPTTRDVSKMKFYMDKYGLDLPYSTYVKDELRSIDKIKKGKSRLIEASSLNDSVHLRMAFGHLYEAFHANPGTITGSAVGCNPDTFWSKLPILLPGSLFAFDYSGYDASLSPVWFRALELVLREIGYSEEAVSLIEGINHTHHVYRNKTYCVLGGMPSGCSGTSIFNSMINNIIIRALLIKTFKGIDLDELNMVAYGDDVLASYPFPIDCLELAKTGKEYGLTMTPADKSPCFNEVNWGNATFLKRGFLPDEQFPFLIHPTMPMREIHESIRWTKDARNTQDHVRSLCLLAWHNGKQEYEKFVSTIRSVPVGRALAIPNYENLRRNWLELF
Assay: Inhibition of EV71 3C protease expressed in Escherichia coli BL21(DE3) using NMA-IEALFQGPPK(DNP)FR as substrate preincubated for 0.5 hrs followed by substrate addition by fluorescence assay
Details: not given
Summary of the method: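 Values reported as Ki (µM), each the mean of three independent experiments with SEM (n=3).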
For `CCCN1C(=N)[C@@H]([C@H](C[C@@H]2CCCNC2=O)NC(=O)[C@H](Cc2ccc(F)cc2)NC(=O)c2cc(C)on2)OC1=O`, the Ki was 83 nM. Work on `CC(=O)O[C@@H](C#N)[C@H](C[C@@H]1CCCNC1=O)NC(=O)[C@H](Cc1ccc(F)cc1)NC(=O)c1cc(C)on1` yielded a Ki of 64 nM. Compound `Cc1cc(C(=O)N[C@@H](Cc2ccc(F)cc2)C(=O)N[C@@H](C[C@@H]2CCCNC2=O)[C@@H](O)C#N)no1` has a Ki of 4 nM.

Test system: Enterovirus A71
Assay: Antiviral activity against Enterovirus A71 infected in human RD cells receiving pEV71-Luc subgenomic replicon stocks from HEK-293T cells
Assay type: functional, organism-based
Details: Enterovirus A
Summary of the method: (§3)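 Values (EC50, CC50) are the average of three independent experiments, with SEM (n = 3).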
With `CCCN1C(=N)[C@@H]([C@H](C[C@@H]2CCCNC2=O)NC(=O)[C@H](Cc2ccc(F)cc2)NC(=O)c2cc(C)on2)OC1=O` the EC50 was 210 nM. `CC(=O)O[C@@H](C#N)[C@H](C[C@@H]1CCCNC1=O)NC(=O)[C@H](Cc1ccc(F)cc1)NC(=O)c1cc(C)on1` gave an EC50 of 67 nM. With `Cc1cc(C(=O)N[C@@H](Cc2ccc(F)cc2)C(=O)N[C@@H](C[C@@H]2CCCNC2=O)[C@@H](O)C#N)no1` the EC50 was 88 nM.

Test system: Mus musculus
Assay: AUC (0 to t) in ICR (CD-1) mouse at 20 mg/kg, iv administered as single dose by LC-MS analysis
Assay type: ADME, organism-based
Details: in vivo
Summary of the method: (§4)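 Male mice got a single 20 mg/kg dose, either IV or oral (PO), with separate groups for each route. Plasma concentration–time profiles were followed, and parameters were taken from mean ± SD curves (n = 3).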
Compound `CCCN1C(=N)[C@@H]([C@H](C[C@@H]2CCCNC2=O)NC(=O)[C@H](Cc2ccc(F)cc2)NC(=O)c2cc(C)on2)OC1=O` has an AUCt of 2340 ng·h/mL.

Test system: Mus musculus
Assay: Cmax in ICR (CD-1) mouse at 20 mg/kg, iv administered as single dose by LC-MS analysis
Assay type: ADME, organism-based
Set-up: dose 20 mg/kg, route intravenous
Details: in vivo
Summary of the method: as §4
In the case of `CCCN1C(=N)[C@@H]([C@H](C[C@@H]2CCCNC2=O)NC(=O)[C@H](Cc2ccc(F)cc2)NC(=O)c2cc(C)on2)OC1=O`, the Cmax is reported as 8200 ng/mL.

Test system: not listed separately
Assay: Tmax in ICR (CD-1) mouse at 20 mg/kg, iv administered as single dose by LC-MS analysis
Assay type: ADME, organism-based
Details: in vivo
Summary of the method: as §4
`CCCN1C(=N)[C@@H]([C@H](C[C@@H]2CCCNC2=O)NC(=O)[C@H](Cc2ccc(F)cc2)NC(=O)c2cc(C)on2)OC1=O` showed a Tmax of 5 min.

Test system: not listed separately
Assay: Half life in ICR (CD-1) mouse at 20 mg/kg, iv administered as single dose by LC-MS analysis
Assay type: ADME, organism-based
Details: in vivo
Summary of the method: as §4
In the case of `CCCN1C(=N)[C@@H]([C@H](C[C@@H]2CCCNC2=O)NC(=O)[C@H](Cc2ccc(F)cc2)NC(=O)c2cc(C)on2)OC1=O`, the half-life is reported as 51 min.

Test system: Mus musculus
Assay: AUC (0 to t) in ICR (CD-1) mouse at 20 mg/kg, po administered as single dose by LC-MS analysis
Assay type: ADME, organism-based
Details: in vivo
Summary of the method: as §4
Work on `CCCN1C(=N)[C@@H]([C@H](C[C@@H]2CCCNC2=O)NC(=O)[C@H](Cc2ccc(F)cc2)NC(=O)c2cc(C)on2)OC1=O` yielded an AUCt of 7.9 mg·min/mL.

Test system: Mus musculus
Assay: Cmax in ICR (CD-1) mouse at 20 mg/kg, po administered as single dose by LC-MS analysis
Assay type: ADME, organism-based
Set-up: dose 20 mg/kg, route oral
Details: in vivo
Summary of the method: as §4
Work on `CCCN1C(=N)[C@@H]([C@H](C[C@@H]2CCCNC2=O)NC(=O)[C@H](Cc2ccc(F)cc2)NC(=O)c2cc(C)on2)OC1=O` yielded a Cmax of 150 ng/mL.

Test system: not listed separately
Assay: Tmax in ICR (CD-1) mouse at 20 mg/kg, po administered as single dose by LC-MS analysis
Assay type: ADME, organism-based
Details: in vivo
Summary of the method: as §4
Work on `CCCN1C(=N)[C@@H]([C@H](C[C@@H]2CCCNC2=O)NC(=O)[C@H](Cc2ccc(F)cc2)NC(=O)c2cc(C)on2)OC1=O` yielded a Tmax of 15 min.

Test system: not listed separately
Assay: Half life in ICR (CD-1) mouse at 20 mg/kg, po administered as single dose by LC-MS analysis
Assay type: ADME, organism-based
Details: in vivo
Summary of the method: as §4
For `CCCN1C(=N)[C@@H]([C@H](C[C@@H]2CCCNC2=O)NC(=O)[C@H](Cc2ccc(F)cc2)NC(=O)c2cc(C)on2)OC1=O`, the half-life was 60 min.

Test system: not listed separately
Assay: Cytotoxicity in human RD cells assessed as reduction in cell viability incubated for 24 hrs by WST1 assay
Assay type: cell-based
Details: not given
Summary of the method: as §3
With `CCCN1C(=N)[C@@H]([C@H](C[C@@H]2CCCNC2=O)NC(=O)[C@H](Cc2ccc(F)cc2)NC(=O)c2cc(C)on2)OC1=O` the CC50 at 24 h was over 100000 nM. `CC(=O)O[C@@H](C#N)[C@H](C[C@@H]1CCCNC1=O)NC(=O)[C@H](Cc1ccc(F)cc1)NC(=O)c1cc(C)on1` showed a CC50 at 24 h of over 100000 nM. `Cc1cc(C(=O)N[C@@H](Cc2ccc(F)cc2)C(=O)N[C@@H](C[C@@H]2CCCNC2=O)[C@@H](O)C#N)no1` gave a CC50 at 24 h of over 100000 nM.

Target: Genome polyprotein (Enterovirus A71) (UniProt A0A1D8D5K2)
Sequence (A0A1D8D5K2 as listed by the source): as the sequence (A0A1D8D5K2 whole entry) above
Assay: Covalent binding affinity to EV71 3C protease expressed in Escherichia coli BL21(DE3) at 2 mg/ml incubated for 2 to 3 hrs and measured after trypsin digestion by LC-MS/MS analysis
Details: not given
In the case of `CCCN1C(=N)[C@@H]([C@H](C[C@@H]2CCCNC2=O)NC(=O)[C@H](Cc2ccc(F)cc2)NC(=O)c2cc(C)on2)OC1=O`, the Activity is reported as “inactive”. For `Cc1cc(C(=O)N[C@@H](Cc2ccc(F)cc2)C(=O)N[C@@H](C[C@@H]2CCCNC2=O)[C@@H](O)C#N)no1`, the Activity was “inactive”.
